According to article PMC10841542 (Immunology, 2023):
“Also recorded” adds a separate entry of the source.

Tests used:
ERAP1 I681R [1] = biological target: T1, ERAP1 I681R (Homo sapiens, UniProt Q9NZ08, I681R); experiment: Simple activation assay; assay type: biochemical; conditions: 100 μM L-AMC, pH 8.0, 25 °C, 5 min
In short: (§1)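 ERAP1 enzyme: allotype-1, WT or point mutant, with a C-terminal His6 tag. It was expressed in Sf9 cells by baculovirus and purified by Ni-NTA and gel filtration. Assay: 1.5 µg ml-1 enzyme in 50 mM Tris/HCl pH 8.0, 0.1 M NaCl at 25 °C, with or without 100 µM 7-mer peptide activator. Hydrolysis of 100 µM L-AMC was followed for 5 min by AMC fluorescence (ex 380/em 460 nm), calibrated with AMC standards.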

ERAP1 WT [2] = experiment: Simple activation assay; assay type: biochemical, human; conditions: 100 μM L-AMC, pH 8.0, 25 °C, 5 min; for activation of L-AMC hydrolysis over basal level: 100 μM peptide
In short: as §1

ERAP1 V737R [3] = biological target: T2, ERAP1 V737R (Homo sapiens, UniProt Q9NZ08, V737R); experiment: Simple activation assay; assay type: biochemical; conditions: 100 μM L-AMC, pH 8.0, 25 °C, 5 min
T2 sequence (Q9NZ08 whole entry V737R): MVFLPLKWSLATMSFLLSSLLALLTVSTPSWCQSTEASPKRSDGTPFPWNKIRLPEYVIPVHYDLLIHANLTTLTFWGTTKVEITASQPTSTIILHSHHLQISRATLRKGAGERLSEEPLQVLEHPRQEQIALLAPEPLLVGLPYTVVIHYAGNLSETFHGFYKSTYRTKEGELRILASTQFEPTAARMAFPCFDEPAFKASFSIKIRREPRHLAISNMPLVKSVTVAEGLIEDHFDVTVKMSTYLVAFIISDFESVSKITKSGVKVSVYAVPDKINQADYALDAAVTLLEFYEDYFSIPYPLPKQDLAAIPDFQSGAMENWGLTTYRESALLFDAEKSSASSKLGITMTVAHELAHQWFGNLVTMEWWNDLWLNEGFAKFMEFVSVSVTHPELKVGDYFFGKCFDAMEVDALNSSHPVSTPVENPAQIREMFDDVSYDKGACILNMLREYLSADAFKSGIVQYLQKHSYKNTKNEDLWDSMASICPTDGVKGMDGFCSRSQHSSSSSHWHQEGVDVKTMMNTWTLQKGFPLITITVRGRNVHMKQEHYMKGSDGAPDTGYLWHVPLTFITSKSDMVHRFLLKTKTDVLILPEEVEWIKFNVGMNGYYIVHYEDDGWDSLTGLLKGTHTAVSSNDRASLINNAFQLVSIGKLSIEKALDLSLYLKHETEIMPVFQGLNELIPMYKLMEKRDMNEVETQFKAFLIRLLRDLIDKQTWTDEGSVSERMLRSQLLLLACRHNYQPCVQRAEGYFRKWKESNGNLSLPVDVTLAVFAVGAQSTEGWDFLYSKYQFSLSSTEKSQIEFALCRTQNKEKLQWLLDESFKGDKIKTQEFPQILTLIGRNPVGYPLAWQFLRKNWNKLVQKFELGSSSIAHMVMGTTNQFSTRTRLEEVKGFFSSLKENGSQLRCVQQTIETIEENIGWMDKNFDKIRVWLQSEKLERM
In short: as §1

ERAP1 I681R [4] = biological target: T1, ERAP1 I681R; experiment: Steady-state kinetics of L-AMC hydrolysis ± 7-mer peptide activator, I681R; assay type: biochemical; conditions: pH 8.0, 27 °C
In short: (§2)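 Steady-state kinetics used purified His6-tagged ERAP1 (allotype-1, WT or mutant) from baculovirus-infected Sf9 cells at 1.5 µg ml-1. Buffer was 50 mM Tris/HCl pH 8.0, 0.1 M NaCl at 27 °C, with L-AMC at 0–2,000 µM, with or without 100 µM 7-mer peptide. AMC release (ex 380/em 460 nm) was followed for 5 min. Initial rates from three time points (nmoles.min-1.µg-1) were curve-fitted for Vmax, K1/2 and Hill coefficient. Comparisons used Brown-Forsyth one-way ANOVA with Tukey's test.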

ERAP1 L733R [5] = biological target: T3, ERAP1 L733R (Homo sapiens, UniProt Q9NZ08, L733R); experiment: Simple activation assay; assay type: biochemical; conditions: 100 μM L-AMC, pH 8.0, 25 °C, 5 min
T3 sequence (Q9NZ08 whole entry L733R): as the sequence (Q9NZ08 whole entry V737R) above, with L733R, R737V counted along it
In short: as §1

ERAP1 L733R [6] = biological target: T3, ERAP1 L733R; experiment: Steady-state kinetics of L-AMC hydrolysis ± 7-mer peptide activator, L733R; assay type: biochemical; conditions: pH 8.0, 27 °C
In short: as §2

ERAP1 F803R [7] = experiment: Simple activation assay; assay type: biochemical, human; conditions: 100 μM L-AMC, pH 8.0, 25 °C, 5 min; for activation of L-AMC hydrolysis over basal level: 100 μM peptide
In short: as §1

ERAP1 L734R [8] = experiment: Steady-state kinetics of L-AMC hydrolysis ± 7-mer peptide activator, L734R; assay type: biochemical, human; conditions: pH 8.0, 27 °C
In short: as §2

ERAP1 F803R [9] = biological target: T4, ERAP1 F803R (Homo sapiens, UniProt Q9NZ08, F803R); experiment: Steady-state kinetics of L-AMC hydrolysis ± 7-mer peptide activator, F803R; assay type: biochemical; conditions: pH 8.0, 27 °C
T4 sequence (Q9NZ08 whole entry F803R): as the sequence (Q9NZ08 whole entry V737R) above, with R737V, F803R counted along it
In short: as §2

ERAP1 WT [10] = experiment: Steady-state kinetics of L-AMC hydrolysis ± 7-mer peptide activator, ERAP1 WT; assay type: biochemical, human; conditions: pH 8.0, 27 °C
In short: as §2

ERAP1 L734R [11] = experiment: Simple activation assay; assay type: biochemical, human; conditions: 100 μM L-AMC, pH 8.0, 25 °C, 5 min
In short: as §1

ERAP1 V737R [12] = biological target: T2, ERAP1 V737R; experiment: Steady-state kinetics of L-AMC hydrolysis ± 7-mer peptide activator, V737R; assay type: biochemical; conditions: pH 8.0, 27 °C; for allosteric activation in steady state kinetics: 100 μM peptide, 0–2,000 μM L-AMC
In short: as §2

ERAP1 WT and variants = assay type: biochemical, human; conditions: 100 μM peptide; most enzyme variants; 0–2,000 μM L-AMC; pH 8.0; 27 °C
In short: as §2

ERAP1 L733R [13] = biological target: T3, ERAP1 L733R; experiment: Allosteric activation of L-AMC hydrolysis, varying peptide effector, L733R; assay type: biochemical; conditions: 0–2,000 μM peptide, 100 μM L-AMC, 27 °C, three independent repeats
In short: (§3)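 Recombinant human ERAP1 (allotype-1, WT or Arg point mutant) carrying a C-terminal His6 tag, expressed in baculovirus-infected Sf9 cells and purified by Ni-NTA then gel filtration (full-length peak). 1.5 µg/ml enzyme with 100 µM L-AMC and 7-mer peptide activator varied 0–2,000 µM, in 50 mM Tris/HCl pH 8.0, 0.1 M NaCl, 27 °C, 5 min. AMC fluorescence read at ex 380/em 460 nm against AMC standards. Vmax and AC50 fitted to Michaelis-Menten.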

ERAP1 L734R [14] = biological target: ERAP1 L734R (Homo sapiens, UniProt Q9NZ08, L734R); experiment: Allosteric activation of L-AMC hydrolysis, varying peptide effector, L734R; assay type: biochemical; conditions: 0–2,000 μM peptide, 100 μM L-AMC, 27 °C, three independent repeats
Sequence of ERAP1 L734R (Homo sapiens, UniProt Q9NZ08, L734R) (Q9NZ08 whole entry L734R): as the sequence (Q9NZ08 whole entry V737R) above, with L734R, R737V counted along it
In short: as §3

ERAP1 I681R [15] = biological target: T1, ERAP1 I681R; experiment: Allosteric activation of L-AMC hydrolysis, varying peptide effector, I681R; assay type: biochemical; conditions: 0–2,000 μM peptide, 100 μM L-AMC, 27 °C, three independent repeats
In short: as §3

ERAP1 F803R [16] = biological target: T4, ERAP1 F803R; experiment: Allosteric activation of L-AMC hydrolysis, varying peptide effector, F803R; assay type: biochemical; conditions: 0–2,000 μM peptide, 100 μM L-AMC, 27 °C, three independent repeats
In short: as §3

ERAP1 WT [17] = experiment: Allosteric activation of L-AMC hydrolysis, varying peptide effector, ERAP1 WT; assay type: biochemical, human; conditions: 0–2,000 μM peptide, 100 μM L-AMC, 27 °C, three independent repeats
In short: as §3

ERAP1 V737R [18] = biological target: T2, ERAP1 V737R; experiment: Allosteric activation of L-AMC hydrolysis, varying peptide effector, V737R; assay type: biochemical; conditions: 0–2,000 μM peptide, 100 μM L-AMC, 27 °C, three independent repeats
In short: as §3

ERAP1 F803R [19] = biological target: ERAP1 F803R (Homo sapiens, UniProt Q9NZ08, F803R/R127P); experiment: N-terminal peptide trimming, LC-MS/MS, F803R; assay type: biochemical; conditions: from 11-mer KL1, pH 7.8, 30 °C, two independent experiments
Sequence of ERAP1 F803R (Homo sapiens, UniProt Q9NZ08, F803R/R127P) (Q9NZ08 whole entry R127P/F803R): as the sequence (Q9NZ08 whole entry V737R) above, with R127P, R737V, F803R counted along it

ERAP1 WT [20] = experiment: N-terminal peptide trimming, LC-MS/MS, ERAP1 WT; assay type: biochemical, human; conditions: from 11-mer KL1, pH 7.8, 30 °C, two independent experiments
ERAP1 = conditions: cited from earlier work
[21] = no peptide activator, three independent repeats
[22] = 100 μM peptide, relative to wildtype
[23] = 1.5 μg/ml enzyme, 50 mM Tris/HCl pH 8.0, 0.1 M NaCl, 5 min
[24] = read-out: AC50 (half maximal activation concentration), pH 8.0
[25] = 100 μM peptide, 0–2,000 μM L-AMC

T1 sequence (Q9NZ08 whole entry I681R): as the sequence (Q9NZ08 whole entry V737R) above, with I681R, R737V counted along it

## Cc1cc(=O)oc2cc(NC(=O)[C@@H](N)CC(C)C)ccc12 [L-AMC, leucine-7-amido-4-methyl-coumarin, reference compound]
ERAP1 I681R [1]; no peptide
  basal L-AMC hydrolysis: low but detectable basal level; also recorded: higher than the other mutant enzymes and the WT enzyme
ERAP1 WT [2]; no peptide
  basal L-AMC hydrolysis: low but detectable basal level
ERAP1 V737R [3]; no peptide
  basal L-AMC hydrolysis: low but detectable basal level
ERAP1 I681R [4]; [21]
  Hill coef. (h): 1.8
  K1/2 (half-Vmax concentration of L-AMC): 0.23 ± 0.04 mM
ERAP1 L733R [5]; no peptide
  basal L-AMC hydrolysis: low but detectable basal level
ERAP1 L733R [6]; [21]
  Hill coef. (h): 1.5
  K1/2 (half-Vmax concentration of L-AMC): 0.19 ± 0.03 mM
ERAP1 F803R [7]; no peptide
  basal L-AMC hydrolysis: low but detectable basal level
ERAP1 L734R [8]; [21]
  Hill coef. (h): 1.3
  K1/2 (half-Vmax concentration of L-AMC): 0.33 ± 0.09 mM
ERAP1 F803R [9]; [21]
  K1/2 (half-Vmax concentration of L-AMC): 0.39 ± 0.06 mM
ERAP1 WT [10]; [21]
  Hill coef. (h): 2.6
  K1/2 (half-Vmax concentration of L-AMC): 0.38 ± 0.05 mM
ERAP1 L734R [11]; no peptide
  basal L-AMC hydrolysis: low but detectable basal level; also recorded: higher than the other mutant enzymes and the WT enzyme
ERAP1 V737R [12]; [21]
  Hill coef. (h): 1.9
  K1/2 (half-Vmax concentration of L-AMC): 0.52 ± 0.09 mM

## IINFEKE
ERAP1 I681R [1]; 100 μM peptide
  activation of L-AMC hydrolysis over basal level: not activated significantly above their basal levels
ERAP1 WT [2]
  activation of L-AMC hydrolysis over basal level: not activated significantly above their basal levels; also recorded: did not show significant difference from their respective basal activity
ERAP1 V737R [3]; 100 μM peptide
  activation of L-AMC hydrolysis above basal activity: ~ 30%
  activation of L-AMC hydrolysis over basal level: slight but significant activation
ERAP1 WT and variants
  change of sigmoidal curves, h values, or Vmax: did not change much the sigmoidal curves
ERAP1 L733R [5]; 100 μM peptide
  activation of L-AMC hydrolysis over basal level: not activated significantly above their basal levels; also recorded: did not show significant difference from their respective basal activity
ERAP1 F803R [7]
  activation of L-AMC hydrolysis over basal level: not activated significantly above their basal levels; also recorded: did not show significant difference from their respective basal activity
ERAP1 L734R [11]; 100 μM peptide
  activation of L-AMC hydrolysis over basal level: not activated significantly above their basal levels
ERAP1 V737R [12]
  allosteric activation in steady state kinetics: significantly activated; also recorded: not a very effective activator

## IINFEKL
ERAP1 I681R [1]; [22]
  allosteric activation compared to wildtype enzyme: about 75%
ERAP1 L733R [13]; [23]
  Vmax of L-AMC hydrolysis, peptide activator varied: 211 ± 10 nmol/min/µg
ERAP1 L733R [13]; [24]
  AC50: 440 ± 60 µM
ERAP1 WT [2]
  activation of L-AMC hydrolysis over basal level: significant increase
ERAP1 V737R [3]; 100 μM peptide
  activation of L-AMC hydrolysis over basal level: lowest activity in the presence of IINFEKL peptide and with the smallest activation from its basal activity
ERAP1 L734R [14]; [23]
  Vmax of L-AMC hydrolysis, peptide activator varied: 112 ± 8 nmol/min/µg
ERAP1 L734R [14]; [24]
  AC50: 580 ± 120 µM
ERAP1 I681R [4]; [25]
  allosteric activation in steady state kinetics: significant or dramatic increase of Vmax
ERAP1 L733R [5]; [22]
  allosteric activation compared to wildtype enzyme: ~50%
ERAP1 I681R [15]; [23]
  Vmax of L-AMC hydrolysis, peptide activator varied: 175 ± 54 nmol/min/µg
ERAP1 I681R [15]; [24]
  AC50: 1460 ± 840 µM
ERAP1 L733R [6]; [25]
  allosteric activation in steady state kinetics: significant or dramatic increase of Vmax
ERAP1 F803R [16]; [23]
  Vmax of L-AMC hydrolysis, peptide activator varied: 217 ± 9 nmol/min/µg
ERAP1 F803R [16]; [24]
  AC50: 170 ± 30 µM
ERAP1 WT [17]; [23]
  Vmax of L-AMC hydrolysis, peptide activator varied: 241 ± 6 nmol/min/µg
ERAP1 WT [17]; [24]
  AC50: 80 ± 10 µM
ERAP1 F803R [7]
  activation of L-AMC hydrolysis over basal level: significant increase
ERAP1 L734R [8]; [25]
  allosteric activation in steady state kinetics: significant or dramatic increase of Vmax
ERAP1 V737R [18]; [23]
  Vmax of L-AMC hydrolysis, peptide activator varied: 62 ± 7 nmol/min/µg
ERAP1 V737R [18]; [24]
  AC50: 590 ± 170 µM
ERAP1 F803R [9]; [25]
  allosteric activation in steady state kinetics: significant or dramatic increase of Vmax; also recorded: effective allosteric activator
ERAP1 WT [10]; [25]
  allosteric activation in steady state kinetics: significant or dramatic increase of Vmax; also recorded: effective allosteric activator
ERAP1 L734R [11]; [22]
  allosteric activation compared to wildtype enzyme: ~55%
ERAP1 V737R [12]
  allosteric activation in steady state kinetics: significant or dramatic increase of Vmax

## LESIINFEKL [KL2]
ERAP1 F803R [19]
  time after which the amount of 10-mer product began to decrease: > 10 min
ERAP1 WT [20]
  time after which the amount of 10-mer product began to decrease: > 10 min

## QLESIINFEKL [KL1]
ERAP1
  processing by ERAP1: efficiently processed by ERAP1
